Reference: ChEMBL document CHEMBL3232885, “Synthesis, characterization and pharmacological screening of some novel 5-imidazopyrazole incorporated polyhydroquinoline derivatives” (Eur J Med Chem, 2014)
≈ marks a conversion by molar mass, not a printed value.

What was measured:
Bacillus subtilis = test: Antibacterial activity against Bacillus subtilis MTCC 441 assessed as growth inhibition after 24 to 48 hrs by broth microdilution method; assay type: functional
How it was run: (§1)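 Bacteria were grown in Mueller-Hinton broth with inoculum adjusted to 10⁸ CFU mL⁻¹ by turbidity. Compounds were serially diluted in 2% aqueous DMSO and incubated at 37 °C overnight. Growth was checked by subculture at 24 and 48 h. MIC was taken as the highest dilution with no turbidity after spot subculture.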

Clostridium tetani = test: Antibacterial activity against Clostridium tetani MTCC 449 assessed as growth inhibition after 24 to 48 hrs by broth microdilution method; assay type: functional
Salmonella typhi = test: Antibacterial activity against Salmonella typhi MTCC 98 assessed as growth inhibition after 24 to 48 hrs by broth microdilution method; assay type: functional, Salmonella enterica subsp. enterica serovar Typhi; settings: Salmonella enterica
Streptococcus pneumoniae = test: Antibacterial activity against Streptococcus pneumoniae MTCC 1936 assessed as growth inhibition after 24 to 48 hrs by broth microdilution method; assay type: functional; how it was run: as §1
Aspergillus fumigatus = test: Antifungal activity against Aspergillus fumigatus MTCC 3008 assessed as growth inhibition after 24 to 48 hrs by broth microdilution method; assay type: functional
How it was run: (§2)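 Fungal nutrition used Sabouraud Dextrose broth with inoculum at 10⁸ CFU mL⁻¹ by turbidity. Serial compound dilutions were made in 2% DMSO in water. Growth was noted on subculture after 24 and 48 h. MIC was taken as the highest dilution preventing visible turbidity after spot subculture.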

Candida albicans = test: Antifungal activity against Candida albicans MTCC 227 assessed as growth inhibition after 24 to 48 hrs by broth microdilution method; assay type: functional; how it was run: as §2
[1] = test system: Mycobacterium tuberculosis; test: Antitubercular activity against Mycobacterium tuberculosis H37Rv assessed as inhibition of colony formation at 250 ug/mL after 2 to 4 weeks by Lowensteine-Jensen method relative to control; assay type: functional
Vibrio cholerae = test: Antibacterial activity against Vibrio cholerae MTCC 3906 assessed as growth inhibition after 24 to 48 hrs by broth microdilution method; assay type: functional
Plasmodium falciparum = test: Antimalarial activity against chloroquine/quinine sensitive Plasmodium falciparum assessed as parasite growth inhibition after 48 hrs; assay type: functional, organism-based
[2] = test system: Mycobacterium tuberculosis; test: Antitubercular activity against Mycobacterium tuberculosis H37Rv assessed as inhibition of colony formation at 100 ug/mL after 2 to 4 weeks by Lowensteine-Jensen method relative to control; assay type: functional
Escherichia coli = test: Antibacterial activity against Escherichia coli MTCC 443 assessed as growth inhibition after 24 to 48 hrs by broth microdilution method; assay type: functional; how it was run: as §1

Row | SMILES | MIC (Bacillus subtilis) [µg/mL] | MIC (Clostridium tetani) [µg/mL] | MIC (Salmonella typhi) [µg/mL] | MIC (Streptococcus pneumoniae) [µg/mL] | MIC (Aspergillus fumigatus) [µg/mL] | MIC (Candida albicans) [µg/mL] | inhibition at 250 µg/mL [1] [%] | MIC (Vibrio cholerae) [µg/mL] | IC50 (Plasmodium falciparum) [µg/mL] | inhibition at 100 µg/mL [2] [%] | MIC (Escherichia coli) [µg/mL]
1 | Cc1nn(-c2ccccc2)c(-n2ccnc2)c1C1C(C(N)=O)=C(N)N(c2cccc(O)c2)C2=C1C(=O)CC(C)(C)C2 (configuration not stated) | 200 (≈ 364 µM) | 200 (≈ 364 µM) | 200 (≈ 364 µM) | 125 (≈ 227 µM) | 500 (≈ 910 µM) | 500 (≈ 910 µM) | 84 | 200 (≈ 364 µM) | 0.57 (≈ 1.04 µM) | 75 | 125 (≈ 227 µM)
2 | CCOC(=O)C1=C(N)N(c2ccc(C)cc2)C2=C(C(=O)CC(C)(C)C2)C1c1c(C)nn(-c2ccccc2)c1-n1ccnc1 (configuration not stated) | 250 (≈ 434 µM) | 250 (≈ 434 µM) | 100 (≈ 173 µM) | 100 (≈ 173 µM) | > 1000 | 1000 (≈ 1730 µM) | 12 | 100 (≈ 173 µM) | 1.79 (≈ 3.1 µM) | 6 | 125 (≈ 217 µM)
3 | Cc1nn(-c2ccccc2)c(-n2ccnc2)c1C1C(C(N)=O)=C(N)N(c2ccc(O)cc2)C2=C1C(=O)CC(C)(C)C2 (configuration not stated) | 200 (≈ 364 µM) | 250 (≈ 455 µM) | 125 (≈ 227 µM) | 250 (≈ 455 µM) | 1000 (≈ 1820 µM) | 500 (≈ 910 µM) | 70 | 250 (≈ 455 µM) | 0.057 (≈ 0.104 µM) | 61 | 250 (≈ 455 µM)
4 | Cc1nn(-c2ccccc2)c(-n2ccnc2)c1C1C(C#N)=C(N)N(c2ccc(Cl)cc2)C2=C1C(=O)CC(C)(C)C2 (configuration not stated) | 200 (≈ 364 µM) | 125 (≈ 227 µM) | 500 (≈ 909 µM) | 125 (≈ 227 µM) | 500 (≈ 909 µM) | > 1000 | 84 | 250 (≈ 454 µM) | 0.073 (≈ 0.133 µM) | 76 | 500 (≈ 909 µM)
5 | COc1ccc(N2C(N)=C(C#N)C(c3c(C)nn(-c4ccccc4)c3-n3ccnc3)C3=C2CC(C)(C)CC3=O)cc1 (configuration not stated) | 125 (≈ 229 µM) | 100 (≈ 183 µM) | 100 (≈ 183 µM) | 100 (≈ 183 µM) | 500 (≈ 916 µM) | 1000 (≈ 1830 µM) | 91 | 250 (≈ 458 µM) | 0.086 (≈ 0.158 µM) | 88 | 200 (≈ 367 µM)
6 | CC1(C)S[C@@H]2[C@H](NC(=O)[C@H](N)c3ccccc3)C(=O)N2[C@H]1C(=O)O [AMPICILLIN] | 100 (≈ 286 µM) | 100 (≈ 286 µM) | 10 (≈ 28.6 µM) | 100 (≈ 286 µM) | – | – | – | 50 (≈ 143 µM) | – | – | 10 (≈ 28.6 µM)
7 | O=C(O)c1cn(C2CC2)c2cc(N3CCNCC3)c(F)cc2c1=O [CIPROFLOXACIN] | 100 (≈ 302 µM) | – | 10 (≈ 30.2 µM) | – | – | – | – | 50 (≈ 151 µM) | – | – | –
8 | Cc1nn(-c2ccccc2)c(-n2ccnc2)c1C1C(C#N)=C(N)N(c2ccc(O)cc2)C2=C1C(=O)CC(C)(C)C2 (configuration not stated) | 250 (≈ 470 µM) | 500 (≈ 941 µM) | 250 (≈ 470 µM) | 200 (≈ 376 µM) | 1000 (≈ 1880 µM) | 500 (≈ 941 µM) | 94 | 250 (≈ 470 µM) | 1.23 (≈ 2.31 µM) | 94 | 200 (≈ 376 µM)
9 | CO[C@H]1/C=C/O[C@@]2(C)Oc3c(C)c(O)c4c(O)c(c(/C=N/N5CCN(C)CC5)c(O)c4c3C2=O)NC(=O)/C(C)=C\C=C\[C@H](C)[C@H](O)[C@@H](C)[C@@H](O)[C@@H](C)[C@H](OC(C)=O)[C@@H]1C [RIFAMPIN] | – | – | – | – | – | – | 98 | – | – | 98 | –
10 | COC1=CC(=O)C[C@@H](C)[C@]12Oc1c(Cl)c(OC)cc(OC)c1C2=O [GRISEOFULVIN] | – | – | – | – | 100 (≈ 283 µM) | 100 (≈ 283 µM) | – | – | – | – | –
11 | Cc1ccc(N2C(N)=C(C(N)=O)C(c3c(C)nn(-c4ccccc4)c3-n3ccnc3)C3=C2CC(C)(C)CC3=O)cc1 (configuration not stated) | 250 (≈ 456 µM) | 200 (≈ 365 µM) | 200 (≈ 365 µM) | 250 (≈ 456 µM) | 250 (≈ 456 µM) | > 1000 | 35 | 250 (≈ 456 µM) | 1.02 (≈ 1.87 µM) | 30 | 200 (≈ 365 µM)
12 | O=C(N[C@H](CO)[C@H](O)c1ccc([N+](=O)[O-])cc1)C(Cl)Cl [CHLORAMPHENICOL] | 50 (≈ 155 µM) | 25 (≈ 77.4 µM) | 50 (≈ 155 µM) | 100 (≈ 309 µM) | – | – | – | 50 (≈ 155 µM) | – | – | 10 (≈ 30.9 µM)
13 | Cc1nn(-c2ccccc2)c(-n2ccnc2)c1C1C(C(N)=O)=C(N)N(c2ccccc2)C2=C1C(=O)CC(C)(C)C2 (configuration not stated) | 125 (≈ 234 µM) | 125 (≈ 234 µM) | 250 (≈ 468 µM) | 200 (≈ 375 µM) | 1000 (≈ 1870 µM) | 250 (≈ 468 µM) | 7 | 250 (≈ 468 µM) | 0.62 (≈ 1.16 µM) | 4 | 200 (≈ 375 µM)
